A selection: hits, their analogues and other compounds. The true share with any hit is near 5.7%.
SKKanGAS inh – inhibitors of SKKanGAS S. pyogenes growth in kanamycin (SK-promoter or general growth effect); BacTiter-Glo, 6 h; inhibition, % at 7.5 µM; actives 1.3% (n = 300,000); AID 1662;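 active means mean replicate score, as percent of positive control median, at least 50; inconclusive means mean below 50 but one replicate at or above 50; inactive means mean and every replicate below 50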;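 further: strain carries kanamycin resistance gene driven by streptokinase promoter and grows in 40 µg/ml kanamycin; loss of luminescence reflects streptokinase promoter inhibition or plain growth inhibition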
Mdm2-MdmX inh – inhibitors of human Mdm2/MdmX interaction; inhibition, % at 8 µM; actives 3% (n = 330,000); SaOS-2 split-luciferase Mdm2/MdmX complementation, luminescence;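 active means inhibition of at least 50% at 8 µM in the primary screen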
Target sequence (O15151 whole entry, looked up): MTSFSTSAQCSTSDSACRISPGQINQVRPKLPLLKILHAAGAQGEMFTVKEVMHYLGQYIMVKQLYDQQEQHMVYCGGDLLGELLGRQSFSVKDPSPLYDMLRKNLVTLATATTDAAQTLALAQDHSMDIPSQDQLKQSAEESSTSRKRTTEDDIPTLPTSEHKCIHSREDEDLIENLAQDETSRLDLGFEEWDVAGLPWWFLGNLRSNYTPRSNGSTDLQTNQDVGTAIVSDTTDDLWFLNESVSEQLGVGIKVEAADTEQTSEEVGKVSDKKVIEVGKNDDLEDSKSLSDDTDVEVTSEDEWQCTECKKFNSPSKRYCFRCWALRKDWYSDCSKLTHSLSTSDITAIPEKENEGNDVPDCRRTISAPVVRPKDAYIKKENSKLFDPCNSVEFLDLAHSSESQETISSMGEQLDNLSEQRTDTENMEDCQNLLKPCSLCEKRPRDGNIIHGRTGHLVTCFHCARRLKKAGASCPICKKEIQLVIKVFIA
Target sequence (Q00987 whole entry, looked up): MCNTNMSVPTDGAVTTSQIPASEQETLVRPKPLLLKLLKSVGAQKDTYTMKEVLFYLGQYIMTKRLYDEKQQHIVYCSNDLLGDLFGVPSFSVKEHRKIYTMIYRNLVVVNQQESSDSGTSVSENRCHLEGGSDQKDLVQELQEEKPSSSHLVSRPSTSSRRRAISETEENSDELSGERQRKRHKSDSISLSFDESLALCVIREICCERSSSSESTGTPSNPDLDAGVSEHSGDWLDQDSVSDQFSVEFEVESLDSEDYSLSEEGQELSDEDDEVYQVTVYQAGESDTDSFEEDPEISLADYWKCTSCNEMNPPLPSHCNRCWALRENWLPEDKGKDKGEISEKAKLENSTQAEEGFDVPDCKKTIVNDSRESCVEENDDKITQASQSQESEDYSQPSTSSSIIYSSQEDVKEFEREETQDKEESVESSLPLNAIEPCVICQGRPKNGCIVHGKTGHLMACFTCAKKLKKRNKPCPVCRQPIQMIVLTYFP
Beta cell apopt – blocks beta cell apoptosis; actives 0.8% (n = 300,000); INS-1E cytokine-induced death, ATP luminescence, 48 h; percent of positive-control rescue, neutral wells zero; protection from apoptosis, % (concentration not given with the values);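 active means Every replicate reaches about 75%, or at least half do and their mean reaches it too, limit read from the data; inconclusive means At least half of replicates reach the limit but their mean does not; inactive means Under half of replicates reach the limit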;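 further: higher means more ATP so stronger rescue from cytokine killing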
T cruzi repl – blocks replication of Trypanosoma cruzi; AID 1885; inhibition, % (test concentration not listed); T. cruzi beta-gal in NIH3T3, luminescence, 90 h; actives 1.4% (n = 300,000);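 active means mean inhibition across valid replicates above about 55%, limit read from the data; inconclusive means mean below that limit but half or more replicates reach it; inactive means mean below it, under half of replicates reach it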;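 further: signal also drops with host cell toxicity which is not excluded here; higher percent means less beta-gal luminescence so fewer parasites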
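System: mouse NIH/3T3 fibroblasts infected with β-gal-expressing T. cruzi Tulahuen C4 / Input: NIH/3T3 cells, 5,000 per well / Buffer or medium: Low-serum DMEM with 2% FBS / Probe or stimulus: 5000 reporter trypomastigotes per well / Schedule: ≥90 h infection period, 3 h prior cell attachment / Measured by: GalScreen luminescence, 60 min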
CSC inhib – cancer stem cell inhibition | actives 1.1% (n = 300,000) | AID 2717 | cancer stem cell-like cells viability, luminescence | inhibition, % at 7.5 µM; in the data active means inhibition above about 75%; inconclusive means no clear call, values can overlap the other calls; tested in HMLE shEcad cells
Calb FLC – affects C. albicans growth with fluconazole. C. albicans CaCi-2 (fluconazole-resistant clinical isolate) + fluconazole, Alamar Blue growth, 48 h. growth inhibition, % (test concentration not listed). actives 0.57% (n = 300,000). AID 1979;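 active means growth inhibition above about 58% in most replicates, limit read from the data, passing the limit was not always enough; inconclusive means exactly half the replicates above a set limit; inactive means most replicates below a set limit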;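 further: all wells also contain fluconazole at 8 µg/ml as a sub-toxic cotreatment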
Mdm2-MdmX conf – human Mdm2/MdmX binding inhibition, confirmed. shares compounds with Mdm2-MdmX inh. luminescent assay. inhibition, % at 8 µM. actives 55% (n = 10,000). AID 489028; in the data active means inhibition above about 40%
FLuc counter – inhibits full-length luciferase, flagging false Mdm2/MdmX hits. shares compounds with Mdm2-MdmX inh. inhibition, % at 8 µM. SaOS-2 full-length luciferase counterscreen, luminescence. AID 504607. actives 77% (n = 6,200);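 active means mean inhibition at 8 µM reaching about 37%, which flags the compound as non-specific, limit read from the data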;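 further: p53-null SaOS-2 cells with luciferase driven by a doxycycline-inducible promoter; compound on cells about two nights before reading with doxycycline added after day one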
Numbers stand for hits; 0 = inactive; ? = inconclusive; - = no result shown.

SMILES | SKKanGAS inh | Mdm2-MdmX inh | Beta cell apopt | T cruzi repl | CSC inhib | Calb FLC | Mdm2-MdmX conf | FLuc counter
COc1ccc(CCNC(=O)/C=C/c2ccc3ccccc3n2)cc1OC | 0 | 58 | - | 0 | 0 | 0 | 69 | 54
COC(=O)CNc1n[nH]c(=S)[nH]c1=O | 0 | 0 | 0 | 0 | 0 | 0 | - | -
CC1=CC(C)(C)Nc2ccc(OC(=O)c3ccco3)cc21 | 0 | 72.1 | 0 | 0 | 0 | 0 | 0 | -
O=C(NCCc1ccc(Cl)cc1Cl)c1cncc(Br)c1 | 0 | 0 | 0 | 0 | 0 | 0 | - | -
Nc1ccc(C(=O)OCCCc2nc3cc4ccccc4cc3[nH]2)cc1 | 0 | 65 | 0 | 0 | 0 | 0 | 0 | 94
COc1ccc(N2CC(C(=O)OCC(=O)Nc3cccc(C)c3C)CC2=O)cc1 (stereo not drawn) | 0 | 0 | 0 | 0 | 0 | 0 | - | -
COc1cc(C(CCN2CCCC2)c2c(OC)cc(OC)c3c(C)cc(=O)oc23)cc(OC)c1OC (stereo not drawn) | 0 | 0 | 0 | 0 | 0 | 0 | - | -
CC(C)n1cnc2c(N(C)c3ccccc3)nc(N(CCN(C)C)Cc3ccccc3)nc21 | 0 | 58.3 | 0 | 0 | 0 | 0 | 0 | -
COC(=O)C(C(=O)OC)C(CC(=O)c1ccc(C)cc1)c1cc(OC)c(OC)c(OC)c1 (stereo not drawn) | 0 | 0 | 0 | 0 | 0 | 0 | - | -
CN(CC(=O)Nc1ccc(F)c(F)c1F)C(=O)c1ccc2c(c1)S(=O)(=O)N=C1CCCCCN12 | 0 | 0 | 0 | 0 | 0 | 0 | - | -
COC(=O)c1cccc(Nc2nc(-c3cccnc3)nc3ccccc23)c1 | 0 | 70 | 0 | 0 | 0 | 0 | 43 | 72
COc1ccc(Cl)cc1NC(=O)C1CCCN(c2ncnc3c2nc2n3CCCCC2)C1 (stereo not drawn) | 0 | 0 | 0 | 0 | 0 | 0 | - | -
COc1cc(CNC(C)c2ccccc2)cc(Br)c1OCc1ccc(F)cc1 (stereo not drawn) | 0 | 59.7 | 113.4 | 55.1 | 0 | 0 | 62.7 | 75.0
CCOc1cc(/C=C/C(=O)Nc2ccc(C(=O)NCCN(CC)CC)cc2)ccc1OCC(C)C | 0 | 94 | 0 | 0 | 0 | 0 | 0 | -
N=c1n(CCN2CCCCC2)c2ccccc2n1CC(O)c1cccc(Br)c1 (stereo not drawn) | 0 | 98 | 0 | 0 | 0 | 0 | 78 | 0
c1ccc(C2CC(c3ccccc3)n3c(nc4ccccc43)N2)cc1 (stereo not drawn) | 0 | 63.3 | 0 | 0 | 0 | 0 | 40.0 | 47.7
COc1ccc(-c2cncnc2-c2ccc(OC)cc2O)cc1 | 0 | 62 | 0 | 0 | 0 | 0 | 62 | 0
O=C1/C(=C/c2ccccc2Cl)SC(=S)N1CCC(=O)N1CCCCC1CCO (stereo not drawn) | 0 | 53 | 0 | 0 | 0 | 0 | 0 | -
Cc1nc(C(=O)Nc2ccccc2)sc1C1(C)CC(c2cccc([N+](=O)[O-])c2)=NO1 (stereo not drawn) | 0 | 85 | 0 | 0 | 0 | 0 | 63 | 49
COc1ccccc1CNS(=O)(=O)c1ccc2c(c1)CC(=O)N2C | 0 | 0 | 0 | 0 | 0 | 0 | - | -
Cc1ccc(S(=O)(=O)CCC(=O)Nc2nc(-c3ccccn3)cs2)cc1 | - | 66.7 | 0 | - | 0 | - | 0 | -
O=C(COC(=O)Cc1ccc(Br)cc1)NC1CCCC1 | - | 0 | 0 | - | 0 | - | - | -
Cc1ccccc1C(=O)N1CCN(c2ccc(NC(=O)c3ccc([N+](=O)[O-])o3)cc2)CC1 | 0 | 72 | 0 | 58 | 91 | 0 | 76 | 90
Cc1cc(C)c2c(n1)SCC(=O)N2CC(=O)Nc1cc(F)ccc1F | 0 | 0 | 0 | 0 | 0 | 0 | - | -
Cc1cc(C(=O)N/N=C/c2c(C)nn(-c3ccccc3)c2C)n[nH]1 | 0 | 0 | 0 | 0 | 0 | 0 | - | -
SMILES | SKKanGAS inh | Mdm2-MdmX inh | Beta cell apopt | T cruzi repl | CSC inhib | Calb FLC | Mdm2-MdmX conf | FLuc counter
Cc1ccccc1Nc1c(-c2ccncc2)nc2ccc(Cl)cn12 | 0 | 75 | 0 | 0 | 0 | 0 | 49 | 71
Cc1cc(=O)[nH]c(N/N=C/c2ccccn2)n1 | 0 | 80 | 95 | 0 | 107 | 0 | 78 | 59
CCCOc1ccc(C(=O)NNC(=S)NC(=O)c2ccco2)cc1 | 104 | 51 | 0 | ? | 0 | 78 | 0 | 52
NC(N)=N/N=C/c1ccc(Br)cc1 | 0 | 54 | 0 | 67 | 0 | 0 | 58 | 57
CCN(C(=O)CN1C(=O)S/C(=C\c2ccc(F)cc2)C1=O)C1CCS(=O)(=O)C1 (stereo not drawn) | 0 | 0 | 0 | 0 | 0 | 0 | - | -
CC(=O)OC[C@]12CC[C@H]3[C@@](C)(CC[C@H]4C(C)(C)CCC[C@]34C)[C@@H]1C[C@H](C1=CC(=O)O[C@H]1OC(C)=O)O2 | - | 90.7 | 0 | - | 106.7 | - | 0 | -
COc1nc(Nc2nc3ccccc3c(=O)[nH]2)nc2ccc(C)cc12 | 85 | 65 | 97 | 58 | 125 | 0 | 43 | 76
CC(C(=O)N1CCCC1)N1CCN(S(=O)(=O)c2ccccc2)CC1 (stereo not drawn) | - | 0 | 0 | - | 0 | - | - | -
Cc1cc(N2C(=O)C(O)=C(C(=O)c3cc4ccccc4o3)C2c2ccc([N+](=O)[O-])cc2)no1 (stereo not drawn) | 0 | 0 | 0 | 0 | 0 | 0 | - | -
CCOC(=O)[C@H]1[C@H]2COc3ccc(Br)cc3[C@@H]2N2C(=O)CN(Cc3ccccc3)C(=O)[C@@]12C | - | 0 | 0 | - | 0 | - | - | -
COc1cc(OC)cc(-c2c(-c3ccc(F)cc3)c3cc(-c4ccc(OC)nc4)ccc3n2C)c1 | - | 52.0 | 0 | - | - | - | 0 | -
CN(C)CC[n+]1ccc(C(=O)c2ccccc2)cc1 | 0 | 0 | - | 0 | 0 | 0 | - | -
O=C(CSC(=S)N1CCCC1)c1cc(Br)cc(Br)c1O | 0 | 0 | 0 | 0 | 0 | 0 | - | -
Nc1nonc1-n1nnc(C(=O)N/N=C/c2cc(Br)ccc2O)c1CNc1ccccc1 | 108 | 69 | 97 | 59 | 97 | 88 | 66 | 0
C[C@@H]1CN([C@H](C)CO)C(=O)Cc2cc(NC(=O)Nc3ccccc3)ccc2O[C@@H]1CN(C)Cc1ccc2c(c1)OCO2 | - | 53 | 0 | - | 0 | - | 0 | -
NC(=O)c1ccc(NC(=O)C#Cc2ccccc2)cc1 | 0 | 85 | 0 | 0 | 0 | 0 | 77 | 51
Cc1cccc(CC(=O)Nc2sc(C(C)C)cc2C(=O)N2CCOCC2)c1 | 0 | 0 | 0 | 0 | 0 | 0 | - | -
CC(CN1CCOCC1)OC(=O)c1ccccc1Cl (stereo not drawn) | 0 | 0 | 0 | 0 | 0 | 0 | - | -
Cc1ccsc1C(=O)NCCc1c[nH]c2ccccc12 | 0 | 0 | - | 0 | 0 | 0 | - | -
CCc1nnc(SCC(=O)Nc2ccc(NC(C)=O)cc2)n1-n1cccc1 | 0 | 0 | - | 0 | 0 | 0 | - | -
CC(C)Cn1c2c(c(=O)[nH]c1=O)C(C(F)(F)F)(C(F)(F)F)N=C(CCC1CCCCC1)N2 | 0 | 52 | 0 | 0 | 0 | 0 | 71 | 52
COc1cc(CNCCO)cc(Cl)c1OCc1ccc(Cl)cc1Cl | 0 | 51.4 | 108.3 | 0 | 0 | 0 | 48.9 | 85.2
COc1ccc(CSCC(=O)N/N=C/c2ccccc2O)cc1 | 0 | 57 | 0 | 0 | 0 | 0 | 0 | 65
O=C(NC1CCCCCC1)C1CCC(CNS(=O)(=O)c2ccc(Br)s2)CC1 (stereo not drawn) | 0 | 51 | 0 | 0 | 0 | 0 | 0 | -

Screening results as filed in PubChem BioAssay.
